What was measured:
Thymidylate synthase [1] = biological target: T1, Thymidylate synthase (Lactobacillus casei, UniProt P00469); test: Inhibitory activity against thymidylate Synthase from Lactobacillus casei; parameters: species or system Lacticaseibacillus casei
T1 sequence (P00469 whole entry): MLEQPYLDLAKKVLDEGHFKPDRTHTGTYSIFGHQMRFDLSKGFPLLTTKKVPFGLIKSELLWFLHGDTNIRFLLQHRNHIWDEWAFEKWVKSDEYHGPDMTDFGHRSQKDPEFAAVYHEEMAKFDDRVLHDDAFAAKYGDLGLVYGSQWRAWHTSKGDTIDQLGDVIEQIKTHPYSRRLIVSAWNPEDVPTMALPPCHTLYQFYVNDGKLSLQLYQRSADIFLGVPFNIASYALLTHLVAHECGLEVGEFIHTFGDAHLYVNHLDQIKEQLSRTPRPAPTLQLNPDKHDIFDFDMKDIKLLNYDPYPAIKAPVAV

Dihydrofolate reductase [2] = biological target: Dihydrofolate reductase (Lactobacillus casei, UniProt P00381); test: Inhibitory activity against dihydro folate reductase from Lactobacillus casei; parameters: species or system Lacticaseibacillus casei
Dihydrofolate reductase [3] = biological target: T2, Dihydrofolate reductase (Homo sapiens, UniProt P00374); test: Inhibitory activity against dihydro folate reductase from human recombinant sources
T2 sequence (P00374 whole entry): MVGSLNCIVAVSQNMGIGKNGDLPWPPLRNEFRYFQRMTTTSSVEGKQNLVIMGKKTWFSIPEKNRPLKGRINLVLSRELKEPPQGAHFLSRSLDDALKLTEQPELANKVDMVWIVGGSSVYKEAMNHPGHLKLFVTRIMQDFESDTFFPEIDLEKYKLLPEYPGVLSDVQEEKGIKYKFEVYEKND

Thymidylate synthase [4] = biological target: Thymidylate synthase (Homo sapiens, UniProt P04818); test: Inhibitory activity against thymidylate Synthase from human recombinant sources
FaDu [5] = test: Protection by 40 uM against the Growth inhibition against Human squamous cell line(Fadu), in the presence of 40 uM thymidine; assay type: functional; parameters: scale not given: the % may be the effect or the level left
A253 cell line = test: Growth inhibition against Human squamous cell line(A 253); assay type: functional, cell-based
In short: (§1)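 Continuous drug exposure growth assay. CCRF-CEM and its MTX-resistant subline R30dm (1% of parental FPGS activity) cultured as previously reported; A253 and FaDu squamous carcinoma monolayers subcultured in RPMI 1640/10% fetal calf serum. EC50 read visually from plots of percent control growth against log drug concentration. Averages ± range for n = 2, ± SD for n ≥ 3.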

CCRF-CEM [6] = test: Growth inhibition against Human leukemic cell line(CCRF-CEM); assay type: functional, cell-based; in short: as §1
FaDu [7] = test: Protection by 50 uM+40 uM against Growth inhibition against Human squamous cell line(Fadu), in the presence of 50 uM hypoxanthine +40 uM thymidine; assay type: functional; parameters: scale not given: the % may be the effect or the level left
FaDu [8] = test: Protection by 50 uM against the Growth inhibition against Human squamous cell line(Fadu); assay type: functional; parameters: scale not given: the % may be the effect or the level left
FaDu [9] = test: Growth inhibition against Human squamous cell line(Fadu); assay type: functional, cell-based; in short: as §1
Dihydrofolate reductase [10] = biological target: T2, Dihydrofolate reductase; test: Inhibitory activity against dihydro folate reductase from human CCRF-CEM leukemic cell line
CCRF-CEM [11] = test: Growth inhibition against Human leukemic cell line (Methotrexate resistant CCRF-CEM); assay type: functional, cell-based; in short: as §1
FaDu [12] = test: Protection against the growth inhibition against Human squamous cell line(Fadu); assay type: functional; parameters: scale not given: the % may be the effect or the level left
FaDu [13] = test: Protection by 10 uM LV against the growth inhibition against Human squamous cell line(Fadu); assay type: functional; parameters: scale not given: the % may be the effect or the level left
CCRF-CEM [14] = test: Growth inhibition against Human leukemic cell line(CCRF-CEM) during continuous exposure

Sequence of Dihydrofolate reductase (Lactobacillus casei, UniProt P00381) (P00381 whole entry): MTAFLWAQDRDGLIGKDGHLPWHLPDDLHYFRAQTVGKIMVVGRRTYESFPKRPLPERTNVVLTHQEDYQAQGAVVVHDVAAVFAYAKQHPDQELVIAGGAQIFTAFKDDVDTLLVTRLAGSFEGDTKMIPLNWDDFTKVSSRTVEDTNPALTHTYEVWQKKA
Sequence of Thymidylate synthase (Homo sapiens, UniProt P04818) (P04818 whole entry): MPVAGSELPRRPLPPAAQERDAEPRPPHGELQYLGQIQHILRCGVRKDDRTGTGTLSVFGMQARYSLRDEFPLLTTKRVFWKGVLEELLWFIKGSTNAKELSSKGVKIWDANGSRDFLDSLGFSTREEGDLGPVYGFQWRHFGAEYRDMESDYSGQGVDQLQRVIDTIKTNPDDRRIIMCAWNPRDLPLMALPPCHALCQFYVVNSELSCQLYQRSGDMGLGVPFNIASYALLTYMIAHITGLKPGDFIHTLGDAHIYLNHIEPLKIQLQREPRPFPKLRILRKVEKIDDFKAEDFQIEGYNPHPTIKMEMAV

SMILES	IC50 (Thymidylate synthase [1]) [µM]	IC50 (Dihydrofolate reductase [2]) [nM]	IC50 (Dihydrofolate reductase [3]) [nM]	IC50 (Thymidylate synthase [4]) [nM]	Control (FaDu [5]) [%]	EC50 (A253 cell line) [nM]	EC50 (CCRF-CEM [6]) [nM]	Control (FaDu [7]) [%]	Control (FaDu [8]) [%]	EC50 (FaDu [9]) [nM]	IC50 (Dihydrofolate reductase [10]) [nM]	EC50 (CCRF-CEM [11]) [nM]	Control (FaDu [12]) [%]	Control (FaDu [13]) [%]	EC50 (CCRF-CEM [14]) [nM]
CC1=C(Sc2ccncc2)C2C(=O)NC(N)=NC2N1 (centres undefined)	100	> 69000	> 69000	340											
CC1=C(Sc2ccc(C(=O)NC(CCC(=O)O)C(=O)O)cc2)C2C(=O)NC(N)=NC2N1 (centres undefined)	0.021	2200	2200		83	3000	450	78	4	530	124	810	5	7	
C#CCN(Cc1ccc2[nH]c(N)nc(=O)c2c1)c1ccc(C(=O)NC(CCC(=O)O)C(=O)O)cc1 (centres undefined)															720
CN(Cc1cnc2nc(N)nc(N)c2n1)c1ccc(C(=O)N[C@@H](CCC(=O)O)C(=O)O)cc1 [METHOTREXATE]					11	13		95	18				2	114	
